Measurements as given in ChEMBL document CHEMBL1151737, “Development and preclinical studies of broad-spectrum anti-HIV agent (3'R,4'R)-3-cyanomethyl-4-methyl-3',4'-di-O-(S)-camphanoyl-(+)-cis-khellactone (3-cyanomethyl-4-methyl-DCK)” (J Med Chem, 2008).
Blank lines part the entries; values can stand above or below the compound they belong to.

Legend:
H9 = experiment: Cytotoxicity against human H9 cells; type: cell-based
[1] = test system: Human immunodeficiency virus 1; experiment: Antiviral activity against HIV1 3B infected in human H9 lymphocytes; type: functional, organism-based; details: Human immunodeficiency virus 1, 3B
[2] = Therapeutic index, ratio of IC50 for human H9 cells to EC50 for HIV1 3B; type: cell-based; details: read-out: Ratio IC50/EC50
[3] = test system: Human immunodeficiency virus 1; experiment: Antiviral activity against multidrug-resistant HIV1 with reverse transcriptase clone 7324-1 infected human MT2 cells assessed as inhibition of p24 antigen production after 4 days by ELISA; type: functional, organism-based; details: Human immunodeficiency virus 1, MT2, 96 h
Procedure, shortened: (§1)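 MT-2 cells (1 × 10⁴) infected with HIV-1 (100 TCID50) in RPMI 1640 + 10% FBS with graded compound concentrations overnight; supernatant then replaced with compound-free medium. Day 4 post-infection supernatant lysed with 5% Triton X-100; p24 quantified by sandwich ELISA (HIVIG capture, anti-p24 mAb, TMB, A450) against recombinant p24 standard. Triplicate; EC50 from % inhibition of p24.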

[4] = test system: Human immunodeficiency virus 1; experiment: Antiviral activity against multidrug-resistant HIV1 with reverse transcriptase 41L, 67N, 210W, 215Y, 184V, 103N mutation infected in human MT2 cells assessed as inhibition of p24 antigen production after 4 days by ELISA; type: functional, organism-based; details: Human immunodeficiency virus 1, MT2, 96 h; procedure, shortened: as §1
[5] = test system: Human immunodeficiency virus 1; experiment: Antiviral activity against multidrug-resistant HIV1 with reverse transcriptase 41L, 74V, 184V, 210W, 215Y, ins SS, 98G mutation infected in human MT2 cells assessed as inhibition of p24 antigen production after 4 days by ELISA; type: functional, organism-based; details: Human immunodeficiency virus 1, MT2, 96 h; procedure, shortened: as §1
[6] = test system: Human immunodeficiency virus 1; experiment: Antiviral activity against HIV1 BAL BCF02 isolate of group O with R5 tropism in human PBMC cells assessed as inhibition of p24 antigen production after 4 days by ELISA; type: functional, organism-based; details: Human immunodeficiency virus 1, BAL, 96 h
[7] = test system: Human immunodeficiency virus 1; experiment: Antiviral activity against HIV1 BAL RU570 isolate of subtype G with R5 tropism in human PBMC cells assessed as inhibition of p24 antigen production after 4 days by ELISA; type: functional, organism-based; details: Human immunodeficiency virus 1, BAL, 96 h
[8] = Half life in Sprague-Dawley rat at 2 mg/kg, iv; type: ADME, organism-based; design: dose 2 mg/kg, route intravenous; details: in vivo
Procedure, shortened: (§2)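 Male Sprague-Dawley rats (180–200 g), n = 3, given 2 mg/kg i.v. or 20 mg/kg i.g. in 10% PEG400. Blood taken at 0–720 min, plasma stored at −20 °C. Plasma extracted by acetonitrile protein precipitation and analysed by LC-MS/MS against 5–5000 ng/mL standards. Non-compartmental analysis; F = dose-normalized oral AUC(0–t)/i.v. AUC(0–t). Mean ± SD.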

Rattus norvegicus [9] = experiment: AUC (0 to t) in Sprague-Dawley rat at 20 mg/kg, intragastric gavage; type: ADME, organism-based, Plasma; design: dose 20 mg/kg, route intragastric; details: in vivo, po; procedure, shortened: as §2
[10] = test system: Human immunodeficiency virus 1; experiment: Antiviral activity against HIV Lai with X4 tropism infected human MT4 cells assessed as inhibition of p24 antigen production after 4 days by ELISA; type: functional, organism-based; details: Human immunodeficiency virus 1, M:B_Lai, MT4, 96 h
Procedure, shortened: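 1 × 10⁴ MT-4 cells infected with HIV-1 Lai (100 TCID50) in RPMI 1640/10% FBS with graded compound overnight. Medium then replaced with compound-free medium. Supernatant lysed with Triton X-100 on day 4 and p24 measured by sandwich ELISA (A450) against recombinant p24 standard. Triplicate; EC50 by CalcuSyn.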

[11] = test system: Human immunodeficiency virus 1; experiment: Antiviral activity against HIV1 BAL 93MW959 isolate of subtype C with R5 tropism in human PBMC cells assessed as inhibition of p24 antigen production after 7 days by ELISA; details: Human immunodeficiency virus 1, BAL, 168 h
MT2 = experiment: Cytotoxicity against human MT2 cells after 4 days by XTT assay; type: cell-based; details: mt2, 96 h
Procedure, shortened: (§3)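 Cells (5 × 10⁵/mL) incubated with graded compound at 37 °C for 4 days, then XTT (1 mg/mL) with 0.02 µM PMS added. A450 read after 4 h; CC50 by CalcuSyn. Triplicate.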

[12] = Ratio of EC50 for multidrug-resistant HIV1 with reverse transcriptase 41L, 74V, 184V, 210W, 215Y, ins SS, 98G mutation to EC50 for wild type HIV1 3B; type: functional
Procedure, shortened: (§4)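 Fold change: EC50 against each multi-RT-resistant strain divided by EC50 against wild-type HIV-1 IIIB, both measured by p24 ELISA in MT-2 cells (4-day infection, triplicate).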

[13] = test system: Human immunodeficiency virus 1; experiment: Antiviral activity against HIV1 92UG001 isolate of subtype D with X4R5 tropism in human PBMC cells assessed as inhibition of p24 antigen production after 4 days by ELISA; type: functional, organism-based; details: Human immunodeficiency virus 1, PBMC, 96 h
[14] = test system: Human immunodeficiency virus 1; experiment: Antiviral activity against HIV1 BAL 93MW959 isolate of subtype C with R5 tropism in human PBMC cells assessed as inhibition of p24 antigen production after 4 days by ELISA; type: functional, organism-based; details: Human immunodeficiency virus 1, BAL, 96 h
Rattus norvegicus [15] = experiment: Volume of distribution in Sprague-Dawley rat at 20 mg/kg, intragastric gavage; type: ADME, organism-based; design: dose 20 mg/kg, route intragastric; details: in vivo, po; procedure, shortened: as §2
[16] = Selectivity index, ratio of CC50 for human MT2 cells to EC50 for HIV1 3B; type: toxicity, cell-based; details: read-out: Ratio CC50/EC50
[17] = test system: Human immunodeficiency virus 1; experiment: Antiviral activity against HIV1 3B with X4 tropism infected human MT2 cells assessed as inhibition of p24 antigen production after 4 days by ELISA; type: functional, organism-based; details: Human immunodeficiency virus 1, 3B, MT2, 96 h; procedure, shortened: as §1
[18] = Selectivity index, ratio of CC50 for human MT4 cells to EC50 for HIV1 Lai; type: toxicity, cell-based
Procedure, shortened: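 Ratio of XTT CC50 (4-day MT-4 exposure) to p24-ELISA EC50 against HIV-1 Lai in MT-4 cells.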

[19] = Volume of distribution in Sprague-Dawley rat at 2 mg/kg, iv; type: ADME, organism-based; design: dose 2 mg/kg, route intravenous; details: in vivo; procedure, shortened: as §2
[20] = Ratio of EC50 for multidrug-resistant HIV1 with reverse transcriptase 41 L, 67N, 210W, 215Y, 184V, 103N mutation to EC50 for wild type HIV1 3B; type: functional; procedure, shortened: as §4
Rattus norvegicus [21] = experiment: AUC (0 to t) in Sprague-Dawley rat at 2 mg/kg, iv; type: ADME, organism-based, Plasma; design: dose 2 mg/kg, route intravenous; details: in vivo; procedure, shortened: as §2
[22] = test system: Human immunodeficiency virus 1; experiment: Antiviral activity against HIV1 BAL 92US657 isolate of subtype B with R5 tropism in human PBMC cells assessed as inhibition of p24 antigen production after 7 days by ELISA; details: Human immunodeficiency virus 1, BAL, 168 h
[23] = Clearance in Sprague-Dawley rat at 2 mg/kg, iv; type: ADME, organism-based; design: dose 2 mg/kg, route intravenous; details: in vivo; procedure, shortened: as §2
Rattus norvegicus [24] = experiment: Half life in Sprague-Dawley rat at 20 mg/kg, intragastric gavage; type: ADME, organism-based; design: dose 20 mg/kg, route intragastric; details: in vivo, po; procedure, shortened: as §2
PBMC = experiment: Cytotoxicity against human PBMC after 4 days by XTT assay; type: cell-based; details: 96 h
[25] = Ratio of EC50 for multidrug-resistant HIV1with reverse transcriptase clone 7324-1 to EC50 for wild type HIV1 3B; type: functional; procedure, shortened: as §4
[26] = test system: Human immunodeficiency virus 1; experiment: Antiviral activity against wild type HIV1 3B in human MT2 cells assessed as inhibition of p24 antigen production after 4 days by ELISA; type: functional, organism-based; details: Human immunodeficiency virus 1, 3B, MT2, 96 h
[27] = test system: Human immunodeficiency virus 1; experiment: Antiviral activity against HIV1 93BR020 isolate of subtype F with X4R5 tropism in human PBMC cells assessed as inhibition of p24 antigen production after 4 days by ELISA; type: functional, organism-based; details: Human immunodeficiency virus 1, PBMC, 96 h
Rattus norvegicus [28] = experiment: Bioavailability in Sprague-Dawley rat at 20 mg/kg, intragastric gavage; type: ADME, organism-based; details: in vivo, po; procedure, shortened: as §2
[29] = test system: Human immunodeficiency virus 1; experiment: Antiviral activity against HIV1 94UG103 isolate of subtype A with X4R5 tropism in human PBMC cells assessed as inhibition of p24 antigen production after 7 days by ELISA; details: Human immunodeficiency virus 1, PBMC, 168 h
MT4 = experiment: Cytotoxicity against human MT4 cells after 4 days by XTT assay; type: cell-based; details: mt4, 96 h; procedure, shortened: as §3
[30] = Clearance in Sprague-Dawley rat at 20 mg/kg, intragastric gavage; type: ADME, organism-based; design: dose 20 mg/kg, route intragastric; details: in vivo, po; procedure, shortened: as §2

EC50 [1]: 0.0015 µM
Compound: Cc1cc(=O)oc2c3c(ccc12)OC(C)(C)[C@H](OC(=O)[C@@]12CC[C@](C)(C(=O)O1)C2(C)C)[C@@H]3OC(=O)[C@@]12CC[C@](C)(C(=O)O1)C2(C)C
IC50 (H9): 23.6 µM | selectivity ratio [2]: 15700

Compound: Cc1c(CO)c(=O)oc2c3c(ccc12)OC(C)(C)[C@H](OC(=O)C12CCC(C)(C(=O)O1)C2(C)C)[C@@H]3OC(=O)C12CCC(C)(C(=O)O1)C2(C)C (some centres not stated)
selectivity ratio [2]: 6220

Compound: Cc1ccnc2c1NC(=O)c1cccnc1N2C1CC1 [NEVIRAPINE]
EC50 [3]: > 14.8 µM | EC50 [4]: > 14.8 µM | EC50 [5]: > 14.8 µM

Compound: Cc1c(CC#N)c(=O)oc2c3c(ccc12)OC(C)(C)[C@H](OC(=O)[C@@]12CC[C@](C)(C(=O)O1)C2(C)C)[C@@H]3OC(=O)[C@@]12CC[C@](C)(C(=O)O1)C2(C)C
EC50 [6]: 9.92 µM | EC90 [6]: 18.1 µM | EC50 [7]: 3.27 µM | EC90 [7]: 8.93 µM | half-life [8]: 1.62 h | AUC (Rattus norvegicus [9]): 348067.29 µg/L/min | EC50 [10]: 1.51 µM | EC50 [11]: 0.87 µM | CC50 (MT2): 40.8 µM | EC50 [3]: 3.93 µM | Ratio EC50 [12]: 2.13 | EC50 [13]: 0.98 µM | EC90 [13]: 5.23 µM | EC50 [4]: 1.81 µM | EC90 [14]: 3.06 µM | IC50 (H9): > 37 µM | Vd (Rattus norvegicus [15]): 8.19 L/kg | selectivity ratio [16]: 86.1 | EC50 [17]: 0.47 µM | selectivity ratio [18]: > 66 | Vd [19]: 2.34 L/kg | EC50 [5]: 0.43 µM | Ratio EC50 [20]: 8.96 | AUC (Rattus norvegicus [21]): 195270.08 µg/L/min | EC50 [1]: 0.0024 µM | EC50 [22]: 5.09 µM | EC90 [22]: 9.22 µM | clearance [23]: 10 mL/min/kg | t1/2 (Rattus norvegicus [24]): 2.78 h | CC50 (PBMC): > 150 µM | selectivity ratio [2]: 15400 | Ratio EC50 [25]: 14.4 | EC50 [26]: 0.2 µM | EC50 [27]: 2.18 µM | EC90 [27]: 3.76 µM | F (Rattus norvegicus [28]): 17.8% | EC50 [29]: 0.84 µM | EC90 [29]: 1.63 µM | CC50 (MT4): > 100 µM | CL/F [30]: 58 mL/min/kg
